Test results published in ChEMBL document CHEMBL1133584, “Potent and selective non-peptidic inhibitors of endothelin-converting enzyme-1 with sustained duration of action” (J Med Chem, 2000).

Columns and labels:
Neprilysin = target: T1, Neprilysin (Rattus norvegicus, UniProt P07861); experiment: In vitro inhibition of rat neutral endopeptidase
T1 sequence (P07861 whole entry): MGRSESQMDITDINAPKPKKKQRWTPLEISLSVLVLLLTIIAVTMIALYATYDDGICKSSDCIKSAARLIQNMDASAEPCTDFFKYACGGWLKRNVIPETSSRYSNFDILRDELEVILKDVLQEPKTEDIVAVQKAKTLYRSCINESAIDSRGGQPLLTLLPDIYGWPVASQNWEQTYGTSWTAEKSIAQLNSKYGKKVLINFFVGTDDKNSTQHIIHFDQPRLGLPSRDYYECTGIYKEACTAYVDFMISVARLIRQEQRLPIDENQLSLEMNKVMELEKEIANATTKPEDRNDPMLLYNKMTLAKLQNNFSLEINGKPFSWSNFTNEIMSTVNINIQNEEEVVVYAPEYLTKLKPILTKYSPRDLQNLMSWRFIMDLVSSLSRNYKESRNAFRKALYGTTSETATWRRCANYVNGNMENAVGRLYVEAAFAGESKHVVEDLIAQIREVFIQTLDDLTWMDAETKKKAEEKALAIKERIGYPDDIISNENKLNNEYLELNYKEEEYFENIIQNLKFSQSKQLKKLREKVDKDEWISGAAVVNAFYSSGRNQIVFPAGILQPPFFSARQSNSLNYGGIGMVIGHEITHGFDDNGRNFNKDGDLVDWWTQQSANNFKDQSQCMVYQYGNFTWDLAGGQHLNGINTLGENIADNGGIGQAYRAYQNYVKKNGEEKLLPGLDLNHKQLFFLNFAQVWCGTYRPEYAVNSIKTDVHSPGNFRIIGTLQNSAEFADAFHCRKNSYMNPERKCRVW

[1] = Selectivity ratio of IC50 NEP/IC50 ECE
Method in brief: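 ECE selectivity was the ratio of IC50 against rat kidney cortex NEP 24.11 to IC50 against CHO-membrane human recombinant ECE-1a.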

[2] = target: T2, Endothelin-converting enzyme 1 (Homo sapiens, UniProt P42892); experiment: In Vitro inhibition of recombinant human endothelin converting enzyme-1
T2 sequence (P42892 whole entry): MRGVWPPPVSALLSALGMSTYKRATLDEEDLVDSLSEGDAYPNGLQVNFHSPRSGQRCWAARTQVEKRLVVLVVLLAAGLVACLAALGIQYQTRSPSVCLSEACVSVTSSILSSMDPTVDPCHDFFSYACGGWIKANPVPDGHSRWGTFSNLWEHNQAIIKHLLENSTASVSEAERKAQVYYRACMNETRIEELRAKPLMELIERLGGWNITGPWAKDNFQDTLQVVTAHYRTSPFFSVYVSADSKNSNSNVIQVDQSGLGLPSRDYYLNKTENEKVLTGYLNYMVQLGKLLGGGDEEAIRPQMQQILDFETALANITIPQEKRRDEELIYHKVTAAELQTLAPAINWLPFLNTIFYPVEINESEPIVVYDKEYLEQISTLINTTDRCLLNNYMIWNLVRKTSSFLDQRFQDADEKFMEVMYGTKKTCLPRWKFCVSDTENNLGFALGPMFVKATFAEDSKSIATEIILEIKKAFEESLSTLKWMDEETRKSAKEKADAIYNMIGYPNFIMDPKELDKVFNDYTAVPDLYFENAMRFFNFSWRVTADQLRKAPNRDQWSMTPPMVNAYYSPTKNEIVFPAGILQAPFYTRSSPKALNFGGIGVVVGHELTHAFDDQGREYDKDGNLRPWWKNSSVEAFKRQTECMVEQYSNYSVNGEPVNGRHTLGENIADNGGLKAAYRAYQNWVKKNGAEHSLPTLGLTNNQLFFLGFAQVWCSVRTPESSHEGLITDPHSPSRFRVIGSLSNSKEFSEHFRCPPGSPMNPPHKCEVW
Method in brief: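 Enzyme was human recombinant ECE-1a from membranes of CHO cells expressing it. The IC50 was determined by the assay method of earlier work.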

[3] = target: T3, Endothelin-converting enzyme 1 (Homo sapiens) (UniProt P42892); experiment: Inhibition of Endothelin-converting enzyme 1 activity at a concentration of 1 uM
T3 sequence (whole entry): T2 sequence (P42892 whole entry)
Method in brief: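 Human recombinant ECE-1a came from CHO cell membranes. Activity was measured with test compound at 1 µM and expressed as percent inhibition.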

SMILES | IC50 (Neprilysin) [nM] | Selectivity [1] | IC50 [2] [nM] | inhibition [3] [%]
O=C(O)[C@H](Cc1ccc2c(c1)oc1ccccc12)NCP(=O)(O)O | 2300 | 104 | 22 | 92
O=C1c2ccccc2-c2ccc(CC(NCP(=O)(O)O)c3nnn[nH]3)cc21 (stereo not drawn) | 230 | 7.7 | 30 | 
CC(C)CCCC(N[C@@H](Cc1ccc2c(c1)oc1ccccc12)C(=O)O)P(=O)(O)O (stereo partly drawn) | > 16000 | > 286 | 65 | 89
COc1cc(CCC(N[C@@H](Cc2ccc3c(c2)oc2ccccc23)C(=O)O)P(=O)(O)O)cc(OC)c1OC (stereo partly drawn) | 18000 | 818 | 22 | 92
O=P(O)(O)CNC(Cc1ccc2c(c1)Cc1ccccc1-2)c1nnn[nH]1 (stereo not drawn) | 450 | 0.9 | 520 | 
O=P(O)(O)C(CCc1cccc2ccccc12)N[C@@H](Cc1ccc2c(c1)oc1ccccc12)c1nnn[nH]1 (stereo in doubt; 43b') | 13000 |  | 440 | 

Stronger by IC50 (Neprilysin), values ahead:

IC50 (Neprilysin) [nM] | Selectivity [1] | IC50 [2] [nM] | inhibition [3] [%] | SMILES
140 | < 0.03 | > 4000 |  | Cn1c2ccccc2c2ccc(CC(NCP(=O)(O)O)c3nnn[nH]3)cc21 (stereo not drawn)
2.7 | 0.42 | 6.4 | 95 | O=C(O)[C@H](Cc1ccc2c(c1)oc1ccccc12)NC(=O)[C@H](Cc1ccc2c(c1)oc1ccccc12)NCP(=O)(O)O
114 | 19 | 6 |  | O=P(O)(O)CNC(Cc1ccc2c(c1)oc1ccccc12)c1nnn[nH]1 (stereo not drawn)
31 | 2.3 | 13 | 92 | CC(C)CC(NC(=O)[C@H](Cc1ccc2c(c1)oc1ccccc12)NCP(=O)(O)O)C(=O)O (stereo partly drawn)
12 | 0.5 | 23 | 91 | O=C(O)C(Cc1ccccc1)NC(=O)[C@H](Cc1ccc2c(c1)oc1ccccc12)NCP(=O)(O)O (stereo partly drawn)
